High-throughput results (PubChem BioAssay)
OX1R antag-1: OX1R (HCRTR1) antagonists, primary screen, fluorescence, CHO/OX1R cells, Fluo-8 calcium, orexin A | Fluo-8 calcium fluorescence | inhibition, % at 5 µM | hit rate 0.43% among 330,000 | AID 434989, 2010;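 active means inhibition above its plate's threshold, mean inhibition of all tested compounds on the plate plus 3 SD, cut at about 37% in these data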
TAAR1 antag: human TAAR1 antagonists, primary screen, Fluo-8 calcium fluorescence, CHO RD-HGA16 cells; antagonist; inhibition, % at 3 µM; hit rate 1.5% among 360,000; AID 624466, 2012;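 active means inhibition above a per-plate cutoff, the mean inhibition of test compounds on that plate plus 3 SD, cut at about 49% in these data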
Target sequence (Q96RJ0 whole entry, looked up): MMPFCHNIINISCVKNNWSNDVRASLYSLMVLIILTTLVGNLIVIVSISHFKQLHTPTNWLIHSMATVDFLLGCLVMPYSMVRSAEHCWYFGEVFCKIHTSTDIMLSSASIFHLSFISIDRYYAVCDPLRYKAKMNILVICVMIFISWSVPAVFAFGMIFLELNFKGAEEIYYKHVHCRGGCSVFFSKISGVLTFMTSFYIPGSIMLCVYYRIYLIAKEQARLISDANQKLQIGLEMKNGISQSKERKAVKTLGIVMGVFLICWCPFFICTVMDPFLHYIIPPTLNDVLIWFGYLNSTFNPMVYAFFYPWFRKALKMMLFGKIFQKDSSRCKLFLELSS
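Test system – hTAAR1-expressing CHO RD-HGA16 cells, Gα16-coupled · Reagent – β-PEA at EC80 concentration, post-compound challenge · Compound dosing – 3 µM, single point · Timing – 140 s kinetic read after compound, 140 s after agonist · Detection – Fluo-8 intracellular calcium dye fluorescence, real-time kinetic reads · Control set – DMSO and EC80 PEA controls · Repeats – n of 1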
OX1R antag-2: antagonists of human orexin 1 receptor (OX1R) | Orexin/Hypocretin receptor type 1 (Homo sapiens), O43613 | OX1R-expressing cells, FRET antagonist read-out | inhibition, % at 6.6 µM | hit rate 1.8% among 330,000; in the data active means inhibition mostly above about 38%, no sharp cut-off; inactive means mostly below about 40%
CHO parental Ca: ATP-evoked calcium signal inhibitors, parental CHO, primary screen, counter-screen for OX1R antagonist project, cell-based, fluorescence, Fluo-8 calcium dye; parental CHO-K1, ATP-induced calcium, Fluo-8 fluorescence; hit rate 0.63% among 330,000; inhibition, % at 5.6 µM;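 active means inhibition above that plate's mean sample inhibition plus 3 SD, cut at about 26% in these data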
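Material: Parental CHO cells | Reagent: ATP | Compound dosing: Single nominal dose of 5.6 µM per compound | Detection: Intracellular calcium via Fluo-8 no-wash fluorescent dye | Read-out: % inhibition of ATP-induced calcium mobilization | Benchmarks: Low control ATP plus DMSO, high control DMSO only | Replicates: Singlicate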
TAAR1 ag: human TAAR1 agonists, primary screen, Fluo-8 calcium fluorescence, CHO RD-HGA16 cells; AID 624467, 2012; vehicle wells 0%, saturating PEA agonist 100%; Trace amine-associated receptor 1 (Homo sapiens), Q96RJ0; activation, % at 3 µM; hit rate 0.99% among 360,000;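 active means activation above the mean activation of all test compounds in the run plus 3 SD, cut at about 38% in these data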
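Assay system: CHO-derived RD-HGA16 cells with stable Gα16 and human TAAR1; timing: 17-24 h seeding, 75 min 37 °C dye, 30 min RT; read-out: % activation from peak over basal fluorescence ratio, DMSO-to-PEA scaled; measured by: kinetic Fluo-8 calcium fluorescence; benchmarks: low control DMSO, high control PEA (EC100); doses: 3 µM single concentration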
OX1R HTRF conf: OX1R (HCRTR1) antagonists, confirmation, cell-based, HTRF; shares compounds with OX1R antag-2; OX1R-expressing cells, HTRF antagonist assay; inhibition, % at 6.6 µM; hit rate 49% among 1,800; in the data active means inhibition above about 55%;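 further: CHO cells expressing OX1R stimulated with orexin A at about EC80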
CHO-K1 HTRF cnt: signal inhibition in parental CHO-K1 cells, counter-screen for OX1R antagonist project, cell-based, HTRF | AID 493232, 2011 | hit rate 48% among 1,800 | HTRF counterscreen | shares compounds with OX1R antag-2 | inhibition, % at 6.6 µM; in the data active means inhibition above about 17%
Each line names hits and unclear results; the compound was inactive in the other large screens (follow-up assays come after a bar, where shown). The list is not random: actives were taken first. Their share in the collection is about 4%.

Cc1cc(C)nc(NC(=O)c2ccc([N+](=O)[O-])o2)n1	OX1R antag-2 78 | OX1R HTRF conf inactive | CHO-K1 HTRF cnt 80
CN(C(=O)COC(=O)/C=C/c1ccc2ccccc2n1)C1CCS(=O)(=O)C1 (stereo not drawn)	none
CN1CCN(C2Cc3cc(Cl)ccc3Sc3cc(F)ccc32)CC1 (stereo not drawn)	none
O=C(Oc1ccc(C(=S)N2CCOCC2)cc1)c1ccccc1F	none
COc1ccc(-c2cc3nc(C)cc(N)n3n2)cc1	none
Cc1ccc(NC(=O)COc2ccccc2)cc1S(=O)(=O)N1CCCCCC1	OX1R antag-2 98 | OX1R HTRF conf inactive | CHO-K1 HTRF cnt inactive
COCCN(C(=O)CSc1nc2ccc(OC)cc2[nH]1)c1c(N)n(Cc2ccccc2)c(=O)[nH]c1=O	OX1R antag-2 90 | OX1R HTRF conf inactive | CHO-K1 HTRF cnt inactive
CN(CCc1ccccn1)C(=O)[C@@H](Cc1ccccc1)NC(=O)[C@H]1O[C@@H](n2ccc(=O)[nH]c2=O)[C@H](O)[C@@H]1O	none (no result: OX1R antag-1, OX1R antag-2, CHO parental Ca)
COCCN(C(=S)Nc1c(C)cccc1C)C(C)c1cccs1 (stereo not drawn)	OX1R antag-2 147 | OX1R HTRF conf inactive | CHO-K1 HTRF cnt inactive
NC(=O)c1ccc(SCC(=O)OCC(=O)NCc2ccco2)c([N+](=O)[O-])c1	none
Cn1c(=O)n(C)c2cc(NC(=O)COc3ccc(F)cc3)ccc21	none
O=C(N/N=C/c1c(Cl)[nH]c2ccccc12)c1ccc2c(c1)OCCO2	OX1R antag-2 79 | OX1R HTRF conf 86 | CHO-K1 HTRF cnt inactive
O=C(NNC(=O)c1ccc([N+](=O)[O-])o1)c1ccccc1	OX1R antag-2 136 | OX1R HTRF conf 59 | CHO-K1 HTRF cnt 64
COC(=O)[C@]1(C)CCC[C@@]2(C)C3CC[C@@]4(C)C[C@]3(CCC21)CC(=O)N4Cc1ccc(OC)cc1 (stereo partly drawn)	none
COc1ccc(NC(=O)c2cc3ccc(O)cc3o/c2=N\O)cc1	OX1R antag-2 85 | OX1R HTRF conf 76 | CHO-K1 HTRF cnt inactive
O=C(Cc1nnc(NC(=O)Nc2ccc(Cl)cc2)s1)NCc1ccccc1	none
O=C(Nc1ccc(N=Nc2ccccc2)cc1)c1ccc(Cl)cc1Cl	none
O=C(NCCc1ccccc1)[C@@H]1CC=C[C@@H]2CCN(Cc3ccccc3)C(=O)[C@@H]21	OX1R antag-2 79 | OX1R HTRF conf 89 | CHO-K1 HTRF cnt inactive
CCCCc1c(-c2ccccc2OC)ncn1Cc1cccc(F)c1	none (no result: OX1R antag-1, OX1R antag-2, CHO parental Ca)
Cc1ccc(/C(O)=C2/C(=O)C(=O)N(CCN3CCOCC3)C2c2ccccn2)cc1 (stereo not drawn)	OX1R antag-2 82.3 | OX1R HTRF conf inactive | CHO-K1 HTRF cnt 32.7
COC(=O)c1sc2ncn(CC(=O)NCCc3ccc(OC)c(OC)c3)c(=O)c2c1C	none
Cc1c(C(=O)Nc2nccs2)oc2c(Cl)cccc12	OX1R antag-2 77 | OX1R HTRF conf 67 | CHO-K1 HTRF cnt inactive
O=S(=O)(Nc1nc2ccccc2nc1NCc1ccco1)c1ccc(F)cc1	OX1R antag-2 171 | OX1R HTRF conf inactive | CHO-K1 HTRF cnt inactive
NC(=O)c1oc2ccccc2c1NC(=O)c1nc2ccccc2s1	none
O=C(CN(Cc1ccco1)C(=O)c1ccc(F)cc1F)Nc1ccccc1C(F)(F)F	none
CCN(C)C1CN(Cc2cn(Cc3ccc(F)cc3)nn2)S(=O)(=O)C1 (stereo not drawn)	none (no result: OX1R antag-1, OX1R antag-2, CHO parental Ca)
Cc1cc2c(nc1C)CCCN2Cc1ccccc1C(F)(F)F	none (no result: OX1R antag-1, OX1R antag-2, CHO parental Ca)
COCC(=O)N1CCN(c2ccc([N+](=O)[O-])cc2)CC1	OX1R antag-2 160 | OX1R HTRF conf inactive | CHO-K1 HTRF cnt 41
